Laboratory results as given in ChEMBL document CHEMBL1221399, “Antitumor Agents. 282. 2'-(R)-O-acetylglaucarubinone, a quassinoid from Odyendyea gabonensis as a potential anti-breast and anti-ovarian cancer agent” (J Nat Prod, 2010).
≈ marks a conversion by molar mass, not a printed value. Calls of active or inactive are those of the source.

Key:
DU-145 = test: Cytotoxicity against human DU145 cells; format: functional; details: read-out: ED50 (the source's name)
Procedure, shortened: (§1)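 Human tumour cell lines DU145, A549, KB and multidrug-resistant KB-VIN were exposed to the quassinoids, with paclitaxel as reference. ED50 was the mean concentration giving 50% effect under the defined assay condition, reported in µM.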

[1] = Cytotoxicity against human KBVIN cells; format: functional; details: read-out: ED50 (the source's name); procedure, shortened: as §1
KB = test: Cytotoxicity against human KB cells; format: functional; details: read-out: ED50 (the source's name); procedure, shortened: as §1
A549 = test: Cytotoxicity against human A549 cells; format: functional; details: read-out: ED50 (the source's name); procedure, shortened: as §1
[2] = Growth inhibition of human KBVIN cells at 10 ug/ml; format: functional; details: read-out: GI
Mus musculus [3] = test: Reduction of mammary gland ductal branching in […]/p53-deficient C57BL/6/129/Sv mouse model at 0.1 mg/kg, ip daily for 5 days measured post last dose by immunohistochemistry; format: functional, organism-based; parameters: dose 0.1 mg/kg
Procedure, shortened: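 Three-month-old Brca1/p53 conditional mutant mice (mixed C57BL/6 and 129/Sv background) dosed i.p. daily for 5 days, with vehicle controls. Fourth-pair mammary glands are whole-mounted, fixed in Carnoy's 3 h and stained overnight with carmine alum. Ductal branching points are scored against vehicle-treated mice, significance by two-tailed t-test.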

Mus musculus [4] = test: Reduction of mammary gland ductal branching in […]/p53-deficient C57BL/6/129/Sv mouse model at 0.1 mg/kg, ip daily for 7 days measured post last dose by immunohistochemistry; format: functional
Procedure, shortened: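 Three-month-old Brca1/p53 conditional mutant mice (Cre, mixed C57BL/6 and 129/Sv background) given […] daily for 7 days. Dose is drawn from a 1 mg/mL DMSO stock, 10 µL mixed with 30 µL 40% PEG and 60 µL 0.9% NaCl at dosing. Controls get vehicle. Fourth-pair glands are whole-mounted, Carnoy-fixed 3 h and carmine alum-stained overnight. Branching points are counted relative to vehicle, two-tailed t-test.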

MCF7 [5] = test: Cytotoxicity against human MCF7 cells overexpressing HER2; format: functional, cell-based
[6] = Cytotoxicity against human MSPC1 cells; format: functional, cell-based
MDA-MB-468 = test: Cytotoxicity against human MDA-MB-468 cells; format: functional, cell-based
[7] = Cytotoxicity against human 2774-C10 cells; format: functional, cell-based
MCF7 [8] = test: Cytotoxicity against human MCF7 cells; format: functional, cell-based
[9] = Cytotoxicity against human HeyA8 cells; format: functional, cell-based; details: HEY A8
BT-474 = test: Cytotoxicity against human BT474 cells; format: functional, cell-based
MDA-MB-231 = test: Cytotoxicity against human MDA-MB-231 cells; format: functional, cell-based
[10] = Cytotoxicity against human HOC7 cells; format: functional, cell-based
SK-BR-3 = test: Cytotoxicity against human SK-BR-3 cells; format: functional, cell-based

| Structure (SMILES) | EC50 (DU-145) | EC50 [1] | EC50 (KB) | EC50 (A549) | other results |
| --- | --- | --- | --- | --- | --- |
| CC[C@@](C)(OC(C)=O)C(=O)O[C@H]1C(=O)O[C@@H]2C[C@H]3C(C)=CC(=O)[C@@H](O)[C@]3(C)[C@H]3[C@@]4(O)OC[C@]32[C@@H]1[C@@H](C)[C@H]4O | 70 nM | 440 nM | 70 nM | 70 nM | – |
| CC[C@](C)(OC(C)=O)C(=O)O[C@H]1C(=O)O[C@@H]2C[C@H]3C(C)=C[C@H](O)[C@@H](O)[C@]3(C)[C@H]3[C@@]4(O)OC[C@]32[C@@H]1[C@@H](C)[C@H]4O | 830 nM | – | 670 nM | 3600 nM | inhibition of growth at 10 µg/mL [2]: < 50% |
| COC(=O)[C@@]12OC[C@]34[C@H]([C@@H](O)[C@@H]1O)[C@@]1(C)CC(=O)C(O)=C(C)[C@@H]1C[C@H]3OC(=O)[C@H](OC(=O)/C=C(\C)C(C)C)[C@@H]24 | – | – | – | – | inhibition (Mus musculus [3]): Active; inhibition (Mus musculus [4]): Active |
| CC[C@](C)(OC(C)=O)C(=O)O[C@H]1C(=O)O[C@@H]2C[C@H]3C(C)=CC(=O)[C@@H](O)[C@]3(C)[C@H]3[C@@]4(O)OC[C@]32[C@@H]1[C@@H](C)[C@H]4O [2'-ACETOXY-GLAUCARUBINONE] | 40 nM | 420 nM | 50 nM | 60 nM | IC50 (MCF7 [5]): 0.013 µg/mL (≈ 0.0242 µM); IC50 [6]: < 0.01 µg/mL; IC50 (MDA-MB-468): 0.016 µg/mL (≈ 0.0298 µM); IC50 [7]: < 0.01 µg/mL; IC50 (MCF7 [8]): 8.13 µg/mL (≈ 15.2 µM); IC50 [9]: < 0.01 µg/mL; IC50 (BT-474): 28.4 µg/mL (≈ 52.9 µM); IC50 (MDA-MB-231): 0.077 µg/mL (≈ 0.144 µM); IC50 [10]: < 0.01 µg/mL; IC50 (SK-BR-3): 0.014 µg/mL (≈ 0.0261 µM) |
| CCC(C)C(=O)O[C@H]1C(=O)O[C@@H]2C[C@H]3C(C)=CC(=O)[C@@H](O)[C@]3(C)[C@H]3[C@]4(O)OC[C@]32[C@@H]1[C@@H](C)[C@H]4O (stereo not given in full) [AILANTHINONE] | 90 nM | 370 nM | 180 nM | 130 nM | – |
| CCC(C)C(=O)O[C@H]1C(=O)O[C@@H]2C[C@H]3C(C)=C[C@H](O)[C@@H](O)[C@]3(C)[C@H]3[C@@]4(O)OC[C@]32[C@@H]1[C@@H](C)[C@H]4O (stereo not given in full) [EXCELSIN] | 4700 nM | – | 4300 nM | 16000 nM | inhibition of growth at 10 µg/mL [2]: < 50% |
| CC[C@](C)(O)C(=O)O[C@H]1C(=O)O[C@@H]2C[C@H]3C(C)=CC(=O)[C@@H](O)[C@]3(C)[C@H]3[C@@]4(O)OC[C@]32[C@@H]1[C@@H](C)[C@H]4O [GLAUCARUBINONE] | 470 nM | 1240 nM | 440 nM | 880 nM | – |
| CC(=O)O[C@H]1C(=O)[C@@]2(C)[C@H]([C@H](OC(=O)c3ccccc3)[C@]3(O)C[C@H](OC(=O)[C@H](O)[C@@H](NC(=O)c4ccccc4)c4ccccc4)C(C)=C1C3(C)C)[C@]1(OC(C)=O)CO[C@@H]1C[C@@H]2O [PACLITAXEL] | 3 nM | > 1000 nM | 7 nM | 8 nM | – |
